Rev-RRE block: disrupts HIV-1 Rev binding to RRE RNA; inhibition, % at 8 µM; hit rate 0.79% among 97,000; Rev peptide-RRE RNA binding, FRET; AID 704; P05866;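 active means inhibition above the screen-wide mean plus 3 SD, cut at about 35% in these data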;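 further: 0% = median DMSO wells and 100% = median Neomycin B control wells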
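Test system: labelled RRE RNA duplex and labelled Rev peptide. Times: 5 min compound–RNA preincubation, then 15 min with peptide, 25 °C. Doses: single-dose 8 µM. Measured by: FRET, excitation 480 nm, emission 540 nm donor and 671 nm acceptor. Measure: % inhibition of FRET ratio versus controls.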
PostGolgi ctrl: yeast control strain growth, post-Golgi counter-screen; efflux-deficient yeast background strain, growth absorbance A615, 16 h; inhibition, % at 10 µM; hit rate 5% among 98,000; AID 738
PLK1 inh: inhibitors of human PLK1 kinase; inhibition, % at 10 µM; recombinant PLK1 kinase, TR-FRET peptide phosphorylation; hit rate 0.53% among 97,000; P53350;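 active means inhibition of 50% or more in the single-concentration screen; inactive means inhibition below 50%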;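 further: 0% = DMSO max control and 100% = H-89 dihydrochloride min control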
PLK1 PBD inh: Plk1 (human) PBD binding inhibition; hit rate 0.13% among 97,000; inhibition, %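 (tested at about 20 µM)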; Plk1 PBD phosphopeptide binding, fluorescence polarization; AID 693; P53350; in the data active means inhibition above about 34%, passing the limit was not always enough
PostGolgi yeast: growth inhibition of a yeast mutant, post-Golgi transport screen; post-Golgi transport phenotypic cell assay; hit rate 0.9% among 98,000; inhibition, % at 10 µM; AID 739;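 further: yeast cells grown in 1536-well plates; yeast grown about 18 h at 30C before absorbance read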
EphB4 antag: EphB4-ephrin-B2 interaction antagonism; inhibition, % at 7 µM; AID 720; EphB4 LBD / TNYL-RAW-Alexa532 peptide, fluorescence polarization; hit rate 0.15% among 97,000;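 active means inhibition above the screen-wide mean inhibition plus 3 SD, cut at about 15% in these data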;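 further: 0% = DMSO wells and 100% = excess unlabeled TNYL-RAW peptide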
Target sequence (P54760 whole entry, looked up, the tested form may be a part): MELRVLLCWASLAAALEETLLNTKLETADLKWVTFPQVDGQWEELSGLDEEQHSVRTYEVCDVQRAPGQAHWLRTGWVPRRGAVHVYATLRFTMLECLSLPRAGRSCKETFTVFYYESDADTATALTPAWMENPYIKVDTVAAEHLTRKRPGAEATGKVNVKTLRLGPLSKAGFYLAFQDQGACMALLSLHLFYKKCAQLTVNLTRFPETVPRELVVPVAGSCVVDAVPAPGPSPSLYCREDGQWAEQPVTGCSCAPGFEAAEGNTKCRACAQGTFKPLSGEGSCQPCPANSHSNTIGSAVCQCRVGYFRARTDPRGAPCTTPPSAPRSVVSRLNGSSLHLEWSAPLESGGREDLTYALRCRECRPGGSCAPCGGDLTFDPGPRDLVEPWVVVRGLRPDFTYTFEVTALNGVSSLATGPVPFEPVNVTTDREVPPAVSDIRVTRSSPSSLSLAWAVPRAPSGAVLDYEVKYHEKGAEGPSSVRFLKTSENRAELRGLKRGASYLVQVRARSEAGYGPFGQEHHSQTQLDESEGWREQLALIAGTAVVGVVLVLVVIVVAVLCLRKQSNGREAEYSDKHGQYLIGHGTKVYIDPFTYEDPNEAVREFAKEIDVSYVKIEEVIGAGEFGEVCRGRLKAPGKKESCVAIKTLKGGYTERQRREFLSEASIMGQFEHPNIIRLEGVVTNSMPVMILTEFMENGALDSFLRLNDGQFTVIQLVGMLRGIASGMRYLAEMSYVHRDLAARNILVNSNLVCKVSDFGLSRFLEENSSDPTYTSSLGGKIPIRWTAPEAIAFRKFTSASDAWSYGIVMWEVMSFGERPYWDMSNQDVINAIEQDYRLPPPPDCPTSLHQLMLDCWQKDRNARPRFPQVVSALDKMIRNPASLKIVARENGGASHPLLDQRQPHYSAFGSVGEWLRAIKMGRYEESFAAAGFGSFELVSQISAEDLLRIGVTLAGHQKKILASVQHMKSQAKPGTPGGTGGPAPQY
Active calls of the source: *; · = not tested or not shown; [ ] = another dose, or the depositor's remark. A selection: hits, their analogues and other compounds. The true share with any hit is near 6.4%. Unless noted, no stated cut-off is given here; in the data, active means inhibition above about 30%; inactive means the rest.

SMILES	Rev-RRE block	PostGolgi ctrl	PLK1 inh	PLK1 PBD inh	PostGolgi yeast	EphB4 antag
CC(=O)N1CCc2cc(S(=O)(=O)Nc3cccc(C(F)(F)F)c3)ccc21	13	8	-2	-18	0	-5
Cc1ccc(Sc2ccc(/C=N/O)cc2[N+](=O)[O-])cc1	25	31*	-3	15	-3	-2
CS(=O)(=O)N(CC(=O)O)c1ccc(Oc2ccccc2)cc1	8	36*	6	-7	9	2
O=C(c1ccc(F)cc1)N1CCCCC(Sc2nnc3ccccn23)C1=O (centres undefined)	11	2	2	15	3	4
O=C(Nc1ccccc1)c1ccccc1NS(=O)(=O)c1ccc(Cl)s1	1	44*	-17	8	-8	-3
COc1cc(=O)n(C)c2ccccc12	0	7	-16	4	5	7
CN=C(Nc1ccccc1)SC1CC(=O)N(c2ccc(C(=O)OC)cc2)C1=O (centres undefined)	8	37*	-24	-4	5	-8
NS(=O)(=O)c1ccc(CCNC2CC(=O)N(CCc3ccccc3)C2=O)cc1 (centres undefined)	-2	4	-12	-26	14	-4
COc1ccc(S(=O)(=O)Cc2ccc(C(=O)N3CCN(c4cc(Cl)ccc4C)CC3)o2)cc1	-2	32*	-2	3	-8	4
Cc1ccc2nc(N3CCN(C(=O)c4cccs4)CC3)c(C#N)cc2c1	·	13	·	·	2	·
O=C(CCC(=O)OCC(=O)c1ccc(Br)cc1)Nc1ccc(Br)c2cccnc12	7	38*	-14	-19	5	2
Cc1noc(C)c1COc1ccc(C(=O)OCC(=O)Nc2ccc3c(c2)OCO3)cc1	12	-3	-5	-17	2	2
CCOC(=O)c1c(-c2ccccc2)oc2cc(CN(C)C)c(O)c(CN(C)C)c12	58*	·	-9	13	·	6
Cn1c2c(c(=O)n(C)c1=O)C(c1ccccc1OC(F)F)C1=C(CCCC1=O)N2 (centres undefined)	4	26	-6	-5	13	5
CCC(=O)Nc1cccc(C(=O)/C=C/c2cc(Br)ccc2OC)c1	-7	81*	-5	2	4	-3
CC/C(C)=C1\SC(N2CCN(c3cccc(C(F)(F)F)c3)CC2)=NC1=O	-2	32*	-3	-10	16	-5
CCOc1ccc(C(C)NC(=O)Nc2ccccc2C(=O)OC)cc1 (centres undefined)	8	1	0	-4	-4	7
CCOC(=O)CC1=CC(C)(CC(=O)OCC)C(C#N)(C#N)C(N)=C1C#N (centres undefined)	4	5	-3	-14	-6	-3
CCCCC(=O)Nc1cccc(-c2nn3c(C)nnc3s2)c1	5	8	3	-10	1	-2
CCOc1ccc(-n2c(C)nnc2SCC(=O)N(CC)CC)cc1	5	1	-2	13	1	1
COc1ccc(/C=C2\SC(c3ccc(C)cc3)=NC2=O)cc1OC	113*[fluorescence artefact?]	9	-33	-74	-7	-12
Cc1ccc(-c2cc(C(=O)NCc3ccc4c(c3)OCO4)[nH]n2)c(O)c1C	9	31*	-11	10	-3	6
COc1ccc(C2SCCN2S(=O)(=O)c2ccc(F)cc2)cc1OC (centres undefined)	6	24	0	-4	-6	4
c1ccc(COc2ccc(OCCn3cncn3)cc2)cc1	6	3	-8	18	-1	7
O=C(NC1(C(F)(F)F)C(=O)Nc2c1c(=O)[nH]c(=O)n2-c1ccccc1)c1ccncc1 (centres undefined)	8	·	-11	-7	·	1
SMILES	Rev-RRE block	PostGolgi ctrl	PLK1 inh	PLK1 PBD inh	PostGolgi yeast	EphB4 antag
CCOc1ccccc1C(=O)Nc1cc(OC)ccc1OC	15	47*	7	-2	1	-6
CC1CCCCN1S(=O)(=O)c1ccc(C(=O)Nc2sccc2C(N)=O)cc1 (centres undefined)	8	19	-12	-5	1	-1
COc1cccc(CSc2nc3ccccc3cc2C=O)c1	22	51*	-7	-36	33*	0
COc1cccc(NC(=O)C2C3C=CC(O3)C2C(=O)NCc2cccnc2)c1 (centres undefined)	2	21	-10	-32	5	-3
CC(CS(=O)(=O)c1ccc2ccccc2c1)N1CCN(C2CCCCC2)CC1 (centres undefined)	-1	·	-14	4	·	12
CN(C)CC(=O)Nc1cc(C(F)(F)F)ccc1Cl	5	8	-14	17	38*	6
Cc1cc(C(=O)CSc2nc3ccccc3[nH]2)c(C)n1C	5	7	-5	8	11	7
